Calls of active or inactive are those of the source. No cut-off for these calls is given here.
What was measured:
[1] = tested on: A-431; experiment: Cytotoxicity against human A431 cells after 96 hrs by MTT assay; assay type: functional, cell-based; conditions: A-431, 96 h
Summary of the method: (§1)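 Adherent cells were grown at 37 °C in 5% CO2 in DMEM or MEM with 10% FBS, L-glutamine, nonessential amino acids and hydrocortisone, then seeded to 30–40% confluence. Compounds were dissolved in water at up to 100 μM, serially diluted tenfold and added for 96 h of continuous exposure. MTT absorbance was read at 570 nm, and IC50 was taken from dose–response analysis.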

[2] = tested on: A549; experiment: Cytotoxicity against human A549 cells after 96 hrs by MTT assay; assay type: functional, cell-based; conditions: A549, 96 h; summary of the method: as §1
[3] = tested on: WI-38; experiment: Cytotoxicity against human WI38 cells after 96 hrs by MTT assay; assay type: cell-based; conditions: WI-38, 96 h; summary of the method: as §1
[4] = tested on: MCF7; experiment: Cytotoxicity against human MCF7 cells after 96 hrs by MTT assay; assay type: functional, cell-based; conditions: MCF7, 96 h; summary of the method: as §1
[5] = tested on: MDA-MB-231; experiment: Cytotoxicity against human MDA-MB-231 cells after 96 hrs by MTT assay; assay type: functional, cell-based; conditions: MDA-MB-231, 96 h; summary of the method: as §1
[6] = tested on: MIA PaCa-2; experiment: Cytotoxicity against human MIAPaCa2 cells after 96 hrs by MTT assay; assay type: functional, cell-based; conditions: MIA PaCa-2, 96 h; summary of the method: as §1
[7] = Cytotoxicity against human primary CLL cells after 96 hrs by annexin V/propidium iodide staining-based FACS flow cytometric analysis; assay type: functional, cell-based
Summary of the method: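 Freshly isolated peripheral blood CLL cells at 1 × 10^6/mL were cultured in RPMI with penicillin, streptomycin and 10% FCS at 37 °C in 5% CO2. Serial dilutions of compound from DMSO stocks were added, with drug-free control cultures. Apoptosis was measured by annexin V/propidium iodide flow cytometry, in duplicate. LD50 came from sigmoidal curves of log concentration against percentage apoptosis.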

[8] = tested on: A2780; experiment: Cytotoxicity against human A2780 cells after 96 hrs by MTT assay; assay type: functional, cell-based; conditions: A2780, 96 h; summary of the method: as §1
[9] = Binding affinity to GC-rich FAM-GCGCAGATTTTCTGCGC-TAMRA DNA (unknown origin) assessed as change in melting temperature at 1 uM by FRET assay
Summary of the method: (§2)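 Fam/Tamra-labelled hairpins, 400 nM in 50 mM potassium cacodylate pH 7.4, annealed at 85 °C for 5 min, cooled over 5 h, then mixed 1:1 with ligand diluted from DMSO stock; ligand 1 μM, 24 h incubation. Fluorescence (excitation 450−495, emission 515−545 nm) read every 0.5 °C from 30−100 °C; Tm from first-derivative maximum of smoothed curves, ΔTm versus blank.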

[10] = Binding affinity to AT-rich FAM-TATAAGATTTTCTTATA-TAMRA DNA (unknown origin) assessed as change in melting temperature at 1 uM by FRET assay; summary of the method: as §2
[11] = Selectivity ratio of deltaTm for GC-rich FAM-GCGCAGATTTTCTGCGC-TAMRA DNA (unknown origin) to deltaTm for AT-rich FAM-TATAAGATTTTCTTATA-TAMRA DNA (unknown origin); summary of the method: as §2
[12] = Binding affinity to GC-rich GCGC-AGA-TTT-TCT-GCGC DNA (unknown origin) after 5 mins by HPLC-MS analysis (reference value: 12 %)
[13] = Binding affinity to AT-rich TATA-AGA-TTT-TCT-TATA DNA (unknown origin) after 5 mins by HPLC-MS analysis (reference value: 70 %)
[14] = tested on: HeLa; experiment: Downregulation of NFAT in human HeLa cells at 10 nM after 4 hrs relative to control; assay type: functional
Summary of the method: (§3)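 Nuclear extracts from 1 × 10^7 HeLa cells treated 4 h, plus untreated controls; 10 μg nuclear protein per sample run on a 48-transcription-factor activation profiling plate array per kit instructions.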

[15] = tested on: MIA PaCa-2; experiment: Inhibition of NFkappaB in human MIAPaCa2 cells xenografted in mouse assessed as downregulation of BCL2 by immunohistochemical staining relative to control; assay type: cell-based
Summary of the method: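 Sections of MIA PaCa-2 xenograft tumors from treated and untreated mice: peroxidase quenched with 0.3% H2O2/methanol 15 min, blocked in 3% goat serum/PBS 30 min, 2 μg/mL BCL2 antibody 1 h at room temperature, then HRP […] antibody 1 h; staining quantified against controls.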

[16] = tested on: CLL; experiment: Inhibition of NFkappaB-mediated p65 phosphorylation in human primary CLL cells at 0.1 nM after 24 hrs by Western blotting analysis; assay type: cell-based
Summary of the method: (§4)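 Primary CLL cells exposed 24 h, washed in PBS and lysed in HEPES-based buffer with NaF, iodoacetamide, NP40, PMSF, orthovanadate, protease and phosphatase inhibitors; Western blots probed for phosphorylated IκBα and p65, actin as loading control.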

[17] = tested on: CLL; experiment: Inhibition of NFkappaB-mediated IkappaBalpha phosphorylation in human primary CLL cells at 0.1 nM after 24 hrs by Western blotting analysis; assay type: cell-based; summary of the method: as §4
[18] = tested on: HeLa; experiment: Inhibition of NFkappaB activity in human HeLa cells at 10 nM after 4 hrs relative to control; assay type: cell-based; summary of the method: as §3
[19] = tested on: HeLa; experiment: Downregulation of SMAD in human HeLa cells at 10 nM after 4 hrs relative to control; assay type: functional; summary of the method: as §3
[20] = tested on: HeLa; experiment: Downregulation of OCT4 in human HeLa cells at 10 nM after 4 hrs relative to control; assay type: functional; summary of the method: as §3
[21] = tested on: HeLa; experiment: Downregulation of EGR in human HeLa cells at 10 nM after 4 hrs relative to control; assay type: functional; summary of the method: as §3
[22] = tested on: MIA PaCa-2; experiment: Antitumor activity against human MIAPaCa2 cells xenografted in MF1 nude mouse at 300 ug/kg/day, iv administered for 5 consecutive days followed by 2 drug-free days repeated for 3 weeks relative to control; assay type: functional, organism-based
Summary of the method: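 MIA PaCa-2 cells (5 × 10^6) implanted subcutaneously in flank of female MF1 nude mice (2−3 months, 20−25 g); at ~0.06 cm3, groups of six. DMSO stock diluted in saline, given by tail-vein injection at 300 μg/kg/day, five days on, two off, for three weeks; vehicle controls. Tumors measured every 3−4 days by ellipsoid formula; mice weighed for toxicity.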

[23] = tested on: Mus musculus; experiment: Toxicity in MF1 nude mouse xenografted with human MDA-MB-231 cells at 250 to 300 ug/kg/day, iv; assay type: organism-based; conditions: in vivo
Summary of the method: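 Female MF1 nude mice (2–3 months old, 20–25 g) carried subcutaneous flank MDA-MB-231 xenografts. At about 0.06 cm3 the mice were split into groups of six: 250 or 300 μg/kg iv by tail vein, or untreated. Compound was dissolved in DMSO and diluted in saline, given daily for 5 days then 2 days off, over 4 weeks. Body weight and signs of toxicity (>20% weight loss) were checked every 3–4 days.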

[24] = tested on: MDA-MB-231; experiment: Antitumor activity against human MDA-MB-231 cells xenografted in MF1 nude mouse at 300 ug/kg/day, iv administered for 5 consecutive days followed by 2 drug-free days repeated for 4 weeks measured up to 3 weeks after last dose; assay type: functional, organism-based
Summary of the method: (§5)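 MDA-MB-231 cells (5 × 10^6) implanted subcutaneously in flank of female MF1 nude mice (2−3 months, 20−25 g), passaged as ~1 mm3 tumor pieces; at ~0.06 cm3 (three weeks) split into groups of six. Agent in DMSO diluted in saline, tail-vein iv at 250 or 300 μg/kg/day, 5 days on/2 off for four weeks; untreated controls. Tumor volume (L×W×H×π/6) and body weight every 3−4 days.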

[25] = tested on: MDA-MB-231; experiment: Antitumor activity against human MDA-MB-231 cells xenografted in iv dosed MF1 nude mouse administered for 5 consecutive days followed by 2 drug-free days repeated for 4 weeks relative to control; assay type: functional, organism-based; summary of the method: as §5
[26] = tested on: Mus musculus; experiment: Toxicity in Swiss Webster mouse at 350 ug/kg/day, ip; assay type: organism-based; conditions: in vivo, 0.35 mg/kg
[27] = Toxicity in ip dosed Swiss Webster mouse; assay type: organism-based; conditions: in vivo
[28] = tested on: Mus musculus; experiment: Toxicity in Swiss Webster mouse assessed as weight loss at 400 ug/kg/day, ip; assay type: organism-based; conditions: in vivo, 0.4 mg/kg

Row | SMILES | IC50 [1] | IC50 [2] | IC50 [3] | IC50 [4] | IC50 [5] | IC50 [6] | IC50 [7] | IC50 [8] | ΔTm [9] | ΔTm [10] | Ratio [11] | other results
1 | COC(=O)c1cc(-c2ccc(N)cc2)cn1C | > 20000 nM | > 20000 nM | > 20000 nM | > 20000 nM | > 20000 nM | > 20000 nM | > 20000 nM | > 20000 nM | – | – | – | –
2 | COC(=O)c1cc(-c2ccc(NC(=O)c3cc(-c4ccc(NC(=O)CCCOc5cc6c(cc5OC)C(=O)N5CCC[C@H]5C=N6)cc4)cn3C)cc2)cn1C | 2.91 nM | 0.54 nM | 159 nM | 0.9 nM | 0.46 nM | 0.35 nM | 4.7 nM | 0.56 nM | 3.6 °C | 0.8 °C | 3.6 | –
3 | COC(=O)c1cc(NC(=O)c2cc(NC(=O)c3cc(-c4ccc(NC(=O)CCCOc5cc6c(cc5OC)C(=O)N5CCC[C@H]5C=N6)cc4)cn3C)cn2C)cn1C | 0.86 nM | 2.3 nM | 41.3 nM | 0.31 nM | 0.59 nM | 0.31 nM | 0.96 nM | 0.24 nM | 4.3 °C | 3.2 °C | 1.34 | –
4 | COC(=O)c1cc(-c2ccc(NC(=O)CCCOc3cc4c(cc3OC)C(=O)N3CCC[C@H]3C=N4)cc2)cn1C | 2.31 nM | 7.5 nM | 160 nM | 1.91 nM | 2.11 nM | 1.2 nM | 6.2 nM | 1.87 nM | 3.9 °C | 0.3 °C | 13 | Activity [12]: 67%; Activity [13]: 3%
5 | COC(=O)c1cc(NC(=O)c2cc(NC(=O)CCCOc3cc4c(cc3OC)C(=O)N3CCC[C@H]3C=N4)cn2C)cn1C | 0.55 nM | 6.1 nM | 41.3 nM | 0.32 nM | 0.12 nM | 2.4 nM | 1.3 nM | 0.57 nM | 1.1 °C | 7.4 °C | 0.15 | Activity [12]: 12%; Activity [13]: 70%
6 | CCOC(=O)c1nc(NC(=O)c2cc(-c3ccc(NC(=O)CCCOc4cc5c(cc4OC)C(=O)N4CCC[C@H]4C=N5)cc3)cn2C)cn1C | 0.19 nM | 0.47 nM | 1240 nM | 0.37 nM | 0.45 nM | 0.11 nM | 3 nM | 0.15 nM | 2.8 °C | 0.5 °C | 5.6 | –
7 | COC(=O)c1cc(-c2ccc(NC(=O)c3nc(NC(=O)CCCOc4cc5c(cc4OC)C(=O)N4CCC[C@H]4C=N5)cn3C)cc2)cn1C | 0.018 nM | 0.034 nM | 129 nM | 2e-05 nM | 0.00018 nM | – | 0.17 nM | 0.021 nM | 6.2 °C | 6 °C | 1.03 | Activity [14]: 30%; inhibition [15]: Active; inhibition [16]: Active; inhibition [17]: Active; inhibition [18]: 50%; Activity [19]: 30%; Activity [20]: 30%; Activity [21]: 30%; Activity [22]: Active; Activity [23]: Non-toxic; Activity [24]: Active; Activity [25]: Dose-dependent effect; Activity [26]: Non-toxic; MTD [27]: 0.4 mg/kg/day
8 | COC(=O)c1cc(NC(=O)c2cc(-c3ccc(NC(=O)CCCOc4cc5c(cc4OC)C(=O)N4CCC[C@H]4C=N5)cc3)cn2C)cn1C | 4.6 nM | 0.019 nM | 426 nM | 1.7 nM | 2.7 nM | 0.34 nM | 2.1 nM | 0.96 nM | 3.1 °C | 2.1 °C | 1.48 | –
9 | COC(=O)c1cc(-c2ccc(NC(=O)c3cc(NC(=O)CCCOc4cc5c(cc4OC)C(=O)N4CCC[C@H]4C=N5)cn3C)cc2)cn1C | – | 0.056 nM | 474 nM | 2e-05 nM | 6.5e-05 nM | – | 0.098 nM | 0.013 nM | 1.4 °C | 5 °C | 0.28 | MTD [27]: 0.4 mg/kg/day; Activity [28]: Toxic
10 | COc1cc2c(cc1OCCCC(=O)O)N=C[C@@H]1CCCN1C2=O | 1090 nM | 1500 nM | 4660 nM | 702 nM | 1670 nM | 1560 nM | > 20000 nM | 3760 nM | 0.2 °C | 0.4 °C | 0.5 | –
11 | COC(=O)c1nc(NC(=O)c2cc(NC(=O)c3cc(-c4ccc(NC(=O)CCCOc5cc6c(cc5OC)C(=O)N5CCC[C@H]5C=N6)cc4)cn3C)cn2C)cn1C | 0.064 nM | 0.45 nM | 65.6 nM | 0.075 nM | 0.015 nM | 0.25 nM | 0.037 nM | > 20000 nM | 5.8 °C | 3.4 °C | 1.7 | –

Source: ChEMBL document CHEMBL2321778, “GC-targeted C8-linked pyrrolobenzodiazepine-biaryl conjugates with femtomolar in vitro cytotoxicity and in vivo antitumor activity in mouse models” (J Med Chem, 2013)
